Measured values as given in the RNAGym collection of RNA variant scans (doi:10.1038/s41586-018-0170-7).

B1: tRNA (parent)
chain: GUUCCGUUGGCGUAAUGGUAACGCGUCUCCCUCCUAAGGAGAAGACUGCGGGUUCGAGUCCCGUACGGAACG

Variants of: B1
Assay: yeast fitness, log relative to wild type (ln ratio); higher = fitter; tRNA-Arg(CCU), competitive growth, 37 C, 1 M NaCl
Procedure, shortened: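 Two independent transformations put a combinatorial tRNA-Arg(CCU) variant library on a HIS3 centromeric plasmid into BY4742 lacking the chromosomal gene. Pools were grown in SC-HIS at 30 °C for 4 generations, then in SC-HIS 1M NaCl at 37 °C for ~6.5 generations (~26.5 h), with three outputs taken per input. Fitness compares a genotype's generations with the wild type's as a natural log ratio. Those generations are OD-scaled log2 output/input frequencies, inverse-variance weighted across replicates, from 125 bp paired-end Illumina counts.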

Compared with AUUCCAUUGGCGUAAUGGUAACGCGUUUCCCUCCUAAGGAGACGACUGCGGGUUCGAGUCCCGUAUGGAAUG [G1A G6A C27U A43C C66U C71U], GGUCCGUUGGCGUAAUGGUAACGCGUCUCCCUCCUAAGGAGAAGAUUGCGGGUUCGAGUCCCGUACGGAAUG [U2G C46U C71U] is higher in “yeast fitness (ln)” value: -0.505 for the first, -0.0759 for the second.

First: AUUCCUUUGGCGUAAUGGUAACGCGUUUCCCUCCUAAGGAGAAGAUUGCGGGUUCGAGUCCCGUACGGGGUG [G1A G6U C27U C46U A69G A70G C71U]
Second: GGUCCAUUGGCGUAAUGGUAACGCGUUUCCCUCCUAAGGAGACGACUGCGGGUUCGAGUCCCGUACGGAUUG [U2G G6A C27U A43C A70U C71U]
The “yeast fitness (ln)” value of the first is lower: -0.335 for the first, -0.242 for the second.

Going from ACUCCUUUGGCGUAAUGGUAACGCGUUUCCCUCCUAAGGAGAAGAUUGCGGGUUCGAGUCCCGUAAGGAGCG [G1A U2C G6U C27U C46U C66A A70G] to AUUCCUUUGGCGUAAUGGUAACGCGUCUCCCUCCUAAGGAGACGAUUGCGGGUUCGAGUCCCGUACGGAGUG [G1A G6U A43C C46U A70G C71U], the “yeast fitness (ln)” value falls from -0.0541 to -0.301.

Compared with GCUCCAUUGGCGUAAUGGUAACGCGUCUCCCUCCUAAGGAGAAGACUGCGGGUUCGAGUCCCGUACGGGGCG [U2C G6A A69G A70G], GCUCCGUUGGCGUAAUGGUAACGCGUUUCCCUCCUAAGGAGACGACUGCGGGUUCGAGUCCCGUACGGAGCG [U2C C27U A43C A70G] is higher in “yeast fitness (ln)” value: -0.0526 for the first, -0.0248 for the second.

First: AUUCCUUUGGCGUAAUGGUAACGCGUCUCCCUCCUAAGGAGAAGACUGCGGGUUCGAGUCCCGUAAGGGGUG [G1A G6U C66A A69G A70G C71U]
Second: GUUCCUUUGGCGUAAUGGUAACGCGUUUCCCUCCUAAGGAGAAGAUUGCGGGUUCGAGUCCCGUAAGGGGUG [G6U C27U C46U C66A A69G A70G C71U]
The “yeast fitness (ln)” value of the first is higher: -0.17 for the first, -0.254 for the second.

Compared with ACUCCGUUGGCGUAAUGGUAACGCGUCUCCCUCCUAAGGAGAAGAUUGCGGGUUCGAGUCCCGUAUGGAAUG [G1A U2C C46U C66U C71U], GUUCCAUUGGCGUAAUGGUAACGCGUCUCCCUCCUAAGGAGACGAUUGCGGGUUCGAGUCCCGUACGGAGUG [G6A A43C C46U A70G C71U] is lower in “yeast fitness (ln)” value: -0.119 for the first, -0.207 for the second.

First: AUUCCGUUGGCGUAAUGGUAACGCGUCUCCCUCCUAAGGAGAAGAUUGCGGGUUCGAGUCCCGUAUGGAACG [G1A C46U C66U]
Second: ACUCCAUUGGCGUAAUGGUAACGCGUUUCCCUCCUAAGGAGAAGAUUGCGGGUUCGAGUCCCGUAUGGAUUG [G1A U2C G6A C27U C46U C66U A70U C71U]
The “yeast fitness (ln)” value of the first is higher: -0.118 for the first, -0.364 for the second.

First: GCUCCUUUGGCGUAAUGGUAACGCGUCUCCCUCCUAAGGAGAAGAUUGCGGGUUCGAGUCCCGUAAGGGGCG [U2C G6U C46U C66A A69G A70G]
Second: GCUCCUUUGGCGUAAUGGUAACGCGUUUCCCUCCUAAGGAGAAGACUGCGGGUUCGAGUCCCGUAUGGAAUG [U2C G6U C27U C66U C71U]
The “yeast fitness (ln)” value of the first is higher: 0.0157 for the first, -0.265 for the second.

Going from ACUCCAUUGGCGUAAUGGUAACGCGUCUCCCUCCUAAGGAGAAGAUUGCGGGUUCGAGUCCCGUACGGAUUG [G1A U2C G6A C46U A70U C71U] to AGUCCAUUGGCGUAAUGGUAACGCGUCUCCCUCCUAAGGAGACGAUUGCGGGUUCGAGUCCCGUAUGGGUUG [G1A U2G G6A A43C C46U C66U A69G A70U C71U], the “yeast fitness (ln)” value falls from -0.00949 to -0.425.

Compared with ACUCCGUUGGCGUAAUGGUAACGCGUCUCCCUCCUAAGGAGACGACUGCGGGUUCGAGUCCCGUACGGAGUG [G1A U2C A43C A70G C71U], GGUCCUUUGGCGUAAUGGUAACGCGUCUCCCUCCUAAGGAGACGAUUGCGGGUUCGAGUCCCGUAUGGGUUG [U2G G6U A43C C46U C66U A69G A70U C71U] is lower in “yeast fitness (ln)” value: -0.011 for the first, -0.4 for the second.

Going from AUUCCAUUGGCGUAAUGGUAACGCGUUUCCCUCCUAAGGAGACGACUGCGGGUUCGAGUCCCGUAUGGAGCG [G1A G6A C27U A43C C66U A70G] to GGUCCAUUGGCGUAAUGGUAACGCGUCUCCCUCCUAAGGAGAAGACUGCGGGUUCGAGUCCCGUACGGGUCG [U2G G6A A69G A70U], the “yeast fitness (ln)” value rises from -0.431 to -0.265.

Going from GCUCCAUUGGCGUAAUGGUAACGCGUCUCCCUCCUAAGGAGACGAUUGCGGGUUCGAGUCCCGUAAGGAUCG [U2C G6A A43C C46U C66A A70U] to GCUCCGUUGGCGUAAUGGUAACGCGUUUCCCUCCUAAGGAGAAGAUUGCGGGUUCGAGUCCCGUACGGGUCG [U2C C27U C46U A69G A70U], the “yeast fitness (ln)” value falls from -0.0148 to -0.198.

Compared with GUUCCUUUGGCGUAAUGGUAACGCGUUUCCCUCCUAAGGAGACGAUUGCGGGUUCGAGUCCCGUAUGGGGUG [G6U C27U A43C C46U C66U A69G A70G C71U], GGUCCAUUGGCGUAAUGGUAACGCGUUUCCCUCCUAAGGAGACGAUUGCGGGUUCGAGUCCCGUAAGGAGCG [U2G G6A C27U A43C C46U C66A A70G] is higher in “yeast fitness (ln)” value: -0.444 for the first, -0.132 for the second.

Compared with ACUCCGUUGGCGUAAUGGUAACGCGUCUCCCUCCUAAGGAGAAGACUGCGGGUUCGAGUCCCGUAUGGGUCG [G1A U2C C66U A69G A70U], GCUCCGUUGGCGUAAUGGUAACGCGUUUCCCUCCUAAGGAGAAGACUGCGGGUUCGAGUCCCGUACGGGUUG [U2C C27U A69G A70U C71U] is lower in “yeast fitness (ln)” value: -0.245 for the first, -0.278 for the second.

Going from AGUCCGUUGGCGUAAUGGUAACGCGUUUCCCUCCUAAGGAGAAGAUUGCGGGUUCGAGUCCCGUAAGGAAUG [G1A U2G C27U C46U C66A C71U] to GUUCCGUUGGCGUAAUGGUAACGCGUCUCCCUCCUAAGGAGACGACUGCGGGUUCGAGUCCCGUAUGGGUCG [A43C C66U A69G A70U], the “yeast fitness (ln)” value falls from -0.0936 to -0.224.

Going from GUUCCAUUGGCGUAAUGGUAACGCGUCUCCCUCCUAAGGAGAAGACUGCGGGUUCGAGUCCCGUAUGGAUUG [G6A C66U A70U C71U] to AGUCCGUUGGCGUAAUGGUAACGCGUCUCCCUCCUAAGGAGACGAUUGCGGGUUCGAGUCCCGUACGGGACG [G1A U2G A43C C46U A69G], the “yeast fitness (ln)” value rises from -0.462 to -0.0712.

Going from AUUCCAUUGGCGUAAUGGUAACGCGUCUCCCUCCUAAGGAGACGAUUGCGGGUUCGAGUCCCGUAUGGAGCG [G1A G6A A43C C46U C66U A70G] to AUUCCAUUGGCGUAAUGGUAACGCGUUUCCCUCCUAAGGAGACGACUGCGGGUUCGAGUCCCGUACGGGGCG [G1A G6A C27U A43C A69G A70G], the “yeast fitness (ln)” value rises from -0.194 to -0.0719.

Going from GCUCCAUUGGCGUAAUGGUAACGCGUCUCCCUCCUAAGGAGAAGACUGCGGGUUCGAGUCCCGUAUGGGACG [U2C G6A C66U A69G] to GUUCCAUUGGCGUAAUGGUAACGCGUUUCCCUCCUAAGGAGAAGACUGCGGGUUCGAGUCCCGUAAGGGUUG [G6A C27U C66A A69G A70U C71U], the “yeast fitness (ln)” value rises from -0.271 to -0.0879.

In the case of ACUCCUUUGGCGUAAUGGUAACGCGUUUCCCUCCUAAGGAGAAGAUUGCGGGUUCGAGUCCCGUACGGGGUG [G1A U2C G6U C27U C46U A69G A70G C71U], the “yeast fitness (ln)” value is reported as -0.272.
